{
  "source": "ChEMBL document CHEMBL4257493",
  "about": "“Discovery of 7-hydroxyaporphines as conformationally restricted ligands for beta-1 and beta-2 adrenergic receptors” (Medchemcomm, 2018)",
  "key": {"[1]": {"molecular_target": "Delta-type opioid receptor (Homo sapiens) (UniProt P41143)", "sequence (P41143 whole entry)": "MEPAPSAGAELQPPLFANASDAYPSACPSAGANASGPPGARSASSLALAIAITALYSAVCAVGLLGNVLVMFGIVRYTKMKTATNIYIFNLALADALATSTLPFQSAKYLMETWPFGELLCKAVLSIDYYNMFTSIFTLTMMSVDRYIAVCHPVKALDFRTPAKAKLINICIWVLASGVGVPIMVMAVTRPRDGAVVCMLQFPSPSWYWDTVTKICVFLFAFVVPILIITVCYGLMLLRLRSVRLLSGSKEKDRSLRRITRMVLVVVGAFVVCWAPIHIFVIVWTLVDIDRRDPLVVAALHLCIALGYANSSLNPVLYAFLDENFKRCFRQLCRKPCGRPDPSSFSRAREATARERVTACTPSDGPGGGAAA", "assay": "Binding affinity to DOR (unknown origin) assessed as inhibition of radioligand binding by radioligand competition binding assay", "conditions": "concentration not given here"}, "Homo sapiens [2]": {"organism": "Homo sapiens", "assay": "Binding affinity to GABAA receptor (unknown origin) assessed as inhibition of radioligand binding by radioligand competition binding assay", "conditions": "concentration not given here"}, "[3]": {"molecular_target": "T1, Beta-1 adrenergic receptor (Homo sapiens, UniProt P08588)", "assay": "Binding affinity to andrenergic beta1 receptor (unknown origin) assessed as inhibition of radioligand binding by radioligand competition binding assay"}, "[4]": {"molecular_target": "5-hydroxytryptamine receptor 3A (Homo sapiens) (UniProt P46098)", "assay": "Binding affinity to 5-HT3 receptor (unknown origin) assessed as inhibition of radioligand binding by radioligand competition binding assay", "conditions": "concentration not given here"}, "[5]": {"molecular_target": "Muscarinic acetylcholine receptor M1 (Homo sapiens) (UniProt P11229)", "sequence (P11229 whole entry)": "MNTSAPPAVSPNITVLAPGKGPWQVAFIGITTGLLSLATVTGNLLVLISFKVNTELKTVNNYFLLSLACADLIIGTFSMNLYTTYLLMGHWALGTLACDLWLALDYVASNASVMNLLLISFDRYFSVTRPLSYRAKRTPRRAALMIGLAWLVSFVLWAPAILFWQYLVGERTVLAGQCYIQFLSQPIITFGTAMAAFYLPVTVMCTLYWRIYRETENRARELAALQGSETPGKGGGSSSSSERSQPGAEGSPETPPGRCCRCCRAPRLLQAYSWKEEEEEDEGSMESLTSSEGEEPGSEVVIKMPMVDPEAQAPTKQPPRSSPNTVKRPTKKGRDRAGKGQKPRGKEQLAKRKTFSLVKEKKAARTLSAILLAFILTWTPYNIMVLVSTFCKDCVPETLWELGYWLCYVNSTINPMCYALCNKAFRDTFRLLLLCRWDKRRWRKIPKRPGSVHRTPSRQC", "assay": "Binding affinity to muscarinic M1 receptor (unknown origin) assessed as inhibition of radioligand binding by radioligand competition binding assay", "conditions": "concentration not given here"}, "[6]": {"molecular_target": "5-hydroxytryptamine receptor 1E (Homo sapiens) (UniProt P28566)", "assay": "Binding affinity to 5-HT1E receptor (unknown origin) assessed as inhibition of radioligand binding by radioligand competition binding assay", "conditions": "concentration not given here"}, "[7]": {"molecular_target": "Sodium-dependent dopamine transporter (Homo sapiens) (UniProt Q01959)", "assay": "Binding affinity to DAT (unknown origin) assessed as inhibition of radioligand binding by radioligand competition binding assay", "conditions": "concentration not given here"}, "[8]": {"molecular_target": "Histamine H4 receptor (Homo sapiens) (UniProt Q9H3N8)", "sequence (Q9H3N8 whole entry)": "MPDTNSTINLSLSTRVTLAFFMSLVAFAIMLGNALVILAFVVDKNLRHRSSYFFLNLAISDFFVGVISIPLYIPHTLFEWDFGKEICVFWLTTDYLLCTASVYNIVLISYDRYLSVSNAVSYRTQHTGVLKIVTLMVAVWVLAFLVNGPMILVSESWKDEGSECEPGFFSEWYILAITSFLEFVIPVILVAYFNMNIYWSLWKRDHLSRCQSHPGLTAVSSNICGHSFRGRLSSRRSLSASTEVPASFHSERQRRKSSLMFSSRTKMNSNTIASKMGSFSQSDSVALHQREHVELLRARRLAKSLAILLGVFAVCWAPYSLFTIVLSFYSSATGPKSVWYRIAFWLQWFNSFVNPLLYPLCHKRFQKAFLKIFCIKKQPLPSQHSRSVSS", "assay": "Binding affinity to histamine H4 receptor (unknown origin) assessed as inhibition of radioligand binding by radioligand competition binding assay", "conditions": "concentration not given here"}, "[9]": {"molecular_target": "Muscarinic acetylcholine receptor M3 (Homo sapiens) (UniProt P20309)", "assay": "Binding affinity to muscarinic M3 receptor (unknown origin) assessed as inhibition of radioligand binding by radioligand competition binding assay", "conditions": "concentration not given here"}, "[10]": {"molecular_target": "T2, Beta-2 adrenergic receptor (Homo sapiens, UniProt P07550)", "assay": "Binding affinity to andrenergic beta2 receptor (unknown origin) assessed as inhibition of radioligand binding by radioligand competition binding assay"}, "[11]": {"molecular_target": "Muscarinic acetylcholine receptor M5 (Homo sapiens) (UniProt P08912)", "sequence (P08912 whole entry)": "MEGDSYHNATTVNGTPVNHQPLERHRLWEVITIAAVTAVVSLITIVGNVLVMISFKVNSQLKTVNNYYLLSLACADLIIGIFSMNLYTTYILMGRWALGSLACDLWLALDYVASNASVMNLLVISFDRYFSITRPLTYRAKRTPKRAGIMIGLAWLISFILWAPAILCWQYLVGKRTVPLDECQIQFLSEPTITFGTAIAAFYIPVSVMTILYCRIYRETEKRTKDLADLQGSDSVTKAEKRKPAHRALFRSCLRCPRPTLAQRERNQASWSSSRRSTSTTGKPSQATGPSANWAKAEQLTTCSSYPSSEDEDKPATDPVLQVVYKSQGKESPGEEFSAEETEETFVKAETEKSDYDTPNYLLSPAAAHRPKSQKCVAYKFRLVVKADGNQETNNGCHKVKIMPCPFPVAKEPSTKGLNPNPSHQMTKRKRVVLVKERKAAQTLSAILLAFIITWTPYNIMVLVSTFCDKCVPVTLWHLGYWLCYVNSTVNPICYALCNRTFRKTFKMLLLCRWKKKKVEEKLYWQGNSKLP", "assay": "Binding affinity to muscarinic M5 receptor (unknown origin) assessed as inhibition of radioligand binding by radioligand competition binding assay", "conditions": "concentration not given here"}, "[12]": {"molecular_target": "T1, Beta-1 adrenergic receptor", "assay": "Agonist activity at human beta1-adrenergic receptor expressed in CHO-K1 cells assessed as induction of cAMP accumulation after 15 mins by HTRF assay", "assay_type": "functional, cell-based", "in_short": "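cAMP accumulation in human β1-expressing CHO-K1 cells, quantified by HTRF. Vehicle 0.40% DMSO. Incubation 15 minutes at 37°C in HBSS with 5 mM HEPES, 0.1% BSA and 100 μM IBMX, pH 7.4. Run by a contract screening service.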"}, "[13]": {"molecular_target": "Alpha-1A adrenergic receptor (Homo sapiens) (UniProt P35348)", "sequence (P35348 whole entry)": "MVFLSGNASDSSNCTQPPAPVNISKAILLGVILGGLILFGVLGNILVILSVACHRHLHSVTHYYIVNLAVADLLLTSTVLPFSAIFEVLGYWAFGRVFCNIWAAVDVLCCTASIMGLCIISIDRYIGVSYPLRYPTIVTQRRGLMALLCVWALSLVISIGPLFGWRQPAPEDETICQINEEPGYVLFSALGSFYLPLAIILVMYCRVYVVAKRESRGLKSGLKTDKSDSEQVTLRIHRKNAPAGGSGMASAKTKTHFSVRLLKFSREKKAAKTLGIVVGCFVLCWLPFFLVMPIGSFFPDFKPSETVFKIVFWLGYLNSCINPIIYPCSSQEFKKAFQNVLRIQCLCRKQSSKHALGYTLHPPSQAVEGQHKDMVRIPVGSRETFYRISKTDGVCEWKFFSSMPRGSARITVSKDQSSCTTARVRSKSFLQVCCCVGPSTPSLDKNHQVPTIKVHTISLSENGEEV", "assay": "Binding affinity to andrenergic alpha1A receptor (unknown origin) assessed as inhibition of radioligand binding by radioligand competition binding assay", "conditions": "concentration not given here"}, "[14]": {"molecular_target": "T2, Beta-2 adrenergic receptor", "assay": "Displacement of [3H]-CGP-12177 from human beta2-adrenergic receptor"}, "[15]": {"molecular_target": "5-hydroxytryptamine receptor 7 (Homo sapiens, UniProt P34969)", "sequence (P34969 whole entry)": "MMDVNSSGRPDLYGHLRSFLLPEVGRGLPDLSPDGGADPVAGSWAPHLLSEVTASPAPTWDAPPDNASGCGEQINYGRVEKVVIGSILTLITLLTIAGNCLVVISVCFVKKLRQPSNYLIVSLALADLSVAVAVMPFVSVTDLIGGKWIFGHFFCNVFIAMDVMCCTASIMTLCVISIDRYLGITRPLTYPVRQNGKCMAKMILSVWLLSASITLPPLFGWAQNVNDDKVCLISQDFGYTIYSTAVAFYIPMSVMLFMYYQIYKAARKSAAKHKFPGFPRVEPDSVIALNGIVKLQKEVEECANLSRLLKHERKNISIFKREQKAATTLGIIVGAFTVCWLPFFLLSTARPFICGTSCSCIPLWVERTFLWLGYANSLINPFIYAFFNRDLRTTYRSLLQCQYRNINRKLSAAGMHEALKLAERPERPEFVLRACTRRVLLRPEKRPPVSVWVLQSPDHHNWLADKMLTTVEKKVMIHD", "assay": "Binding affinity to 5-HT7 receptor (unknown origin) assessed as inhibition of radioligand binding at 10 uM by radioligand competition binding assay"}, "Homo sapiens [16]": {"organism": "Homo sapiens", "assay": "Ratio of IC50 for human beta3-adrenergic receptor to IC50 for human beta1-adrenergic receptor"}, "[17]": {"molecular_target": "Alpha-2B adrenergic receptor (Homo sapiens) (UniProt P18089)", "assay": "Binding affinity to andrenergic alpha2B receptor (unknown origin) assessed as inhibition of radioligand binding at 10 uM by radioligand competition binding assay"}, "[18]": {"molecular_target": "T3, 5-hydroxytryptamine receptor 1D (Homo sapiens, UniProt P28221)", "T3 sequence (P28221 whole entry)": "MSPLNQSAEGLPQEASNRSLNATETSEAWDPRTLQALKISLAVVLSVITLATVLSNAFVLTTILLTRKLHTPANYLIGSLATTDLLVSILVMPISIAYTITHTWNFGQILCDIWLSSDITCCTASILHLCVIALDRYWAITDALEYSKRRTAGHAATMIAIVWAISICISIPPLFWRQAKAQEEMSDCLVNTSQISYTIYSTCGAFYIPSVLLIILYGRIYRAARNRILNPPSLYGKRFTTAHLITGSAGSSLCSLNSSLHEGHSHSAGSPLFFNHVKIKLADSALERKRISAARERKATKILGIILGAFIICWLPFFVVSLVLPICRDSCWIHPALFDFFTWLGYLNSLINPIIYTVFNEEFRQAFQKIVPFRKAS", "assay": "Binding affinity to 5-HT1D receptor (unknown origin) assessed as inhibition of radioligand binding at 10 uM by radioligand competition binding assay"}, "[19]": {"molecular_target": "5-hydroxytryptamine receptor 2B (Homo sapiens, UniProt P41595)", "assay": "Binding affinity to 5-HT2B receptor (unknown origin) assessed as inhibition of radioligand binding by radioligand competition binding assay"}, "[20]": {"molecular_target": "T3, 5-hydroxytryptamine receptor 1D", "assay": "Binding affinity to 5-HT1D receptor (unknown origin) assessed as inhibition of radioligand binding by radioligand competition binding assay"}, "[21]": {"molecular_target": "Histamine H1 receptor (Homo sapiens) (UniProt P35367)", "sequence (P35367 whole entry)": "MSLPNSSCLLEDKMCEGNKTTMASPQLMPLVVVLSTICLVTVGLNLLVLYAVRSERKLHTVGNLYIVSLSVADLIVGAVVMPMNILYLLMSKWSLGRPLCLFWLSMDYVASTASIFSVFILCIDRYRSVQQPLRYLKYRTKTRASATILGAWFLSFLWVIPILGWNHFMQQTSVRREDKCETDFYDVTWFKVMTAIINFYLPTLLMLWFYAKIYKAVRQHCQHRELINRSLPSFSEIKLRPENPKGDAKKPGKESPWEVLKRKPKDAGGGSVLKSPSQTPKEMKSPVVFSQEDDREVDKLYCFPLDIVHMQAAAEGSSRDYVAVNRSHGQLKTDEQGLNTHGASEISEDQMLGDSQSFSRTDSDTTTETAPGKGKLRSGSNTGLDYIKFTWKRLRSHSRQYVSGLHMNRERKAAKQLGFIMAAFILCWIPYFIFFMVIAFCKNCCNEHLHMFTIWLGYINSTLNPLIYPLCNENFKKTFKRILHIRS", "assay": "Binding affinity to histamine H1 receptor (unknown origin) assessed as inhibition of radioligand binding by radioligand competition binding assay", "conditions": "concentration not given here"}, "[22]": {"molecular_target": "Histamine H2 receptor (Homo sapiens) (UniProt P25021)", "assay": "Binding affinity to histamine H2 receptor (unknown origin) assessed as inhibition of radioligand binding by radioligand competition binding assay", "conditions": "concentration not given here"}, "[23]": {"molecular_target": "D(2) dopamine receptor (Homo sapiens) (UniProt P14416)", "sequence (P14416 whole entry)": "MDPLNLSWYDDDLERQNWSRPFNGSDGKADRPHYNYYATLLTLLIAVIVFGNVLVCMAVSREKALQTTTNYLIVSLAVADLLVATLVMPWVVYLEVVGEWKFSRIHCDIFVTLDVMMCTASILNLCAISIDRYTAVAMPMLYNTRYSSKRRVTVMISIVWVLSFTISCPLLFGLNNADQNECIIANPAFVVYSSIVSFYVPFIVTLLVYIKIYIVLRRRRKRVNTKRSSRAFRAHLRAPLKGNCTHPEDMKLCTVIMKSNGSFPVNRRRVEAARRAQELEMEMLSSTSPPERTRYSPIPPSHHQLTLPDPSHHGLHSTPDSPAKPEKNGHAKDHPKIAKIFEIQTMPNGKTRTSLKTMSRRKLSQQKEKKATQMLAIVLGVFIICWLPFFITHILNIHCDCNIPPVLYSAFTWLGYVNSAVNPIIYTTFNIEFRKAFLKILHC", "assay": "Binding affinity to dopamine D2 receptor (unknown origin) assessed as inhibition of radioligand binding by radioligand competition binding assay", "conditions": "concentration not given here"}, "[24]": {"molecular_target": "T1, Beta-1 adrenergic receptor", "assay": "Binding affinity to andrenergic beta1 receptor (unknown origin) assessed as inhibition of radioligand binding at 10 uM by radioligand competition binding assay"}, "[25]": {"molecular_target": "Histamine H3 receptor (Homo sapiens) (UniProt Q9Y5N1)", "assay": "Binding affinity to histamine H3 receptor (unknown origin) assessed as inhibition of radioligand binding by radioligand competition binding assay", "conditions": "concentration not given here"}, "[26]": {"molecular_target": "5-hydroxytryptamine receptor 6 (Homo sapiens, UniProt P50406)", "assay": "Binding affinity to 5-HT6 receptor (unknown origin) assessed as inhibition of radioligand binding at 10 uM by radioligand competition binding assay"}, "[27]": {"molecular_target": "T2, Beta-2 adrenergic receptor", "assay": "Binding affinity to andrenergic beta2 receptor (unknown origin) assessed as inhibition of radioligand binding at 10 uM by radioligand competition binding assay"}, "[28]": {"molecular_target": "Mu-type opioid receptor (Homo sapiens) (UniProt P35372)", "sequence (P35372 whole entry)": "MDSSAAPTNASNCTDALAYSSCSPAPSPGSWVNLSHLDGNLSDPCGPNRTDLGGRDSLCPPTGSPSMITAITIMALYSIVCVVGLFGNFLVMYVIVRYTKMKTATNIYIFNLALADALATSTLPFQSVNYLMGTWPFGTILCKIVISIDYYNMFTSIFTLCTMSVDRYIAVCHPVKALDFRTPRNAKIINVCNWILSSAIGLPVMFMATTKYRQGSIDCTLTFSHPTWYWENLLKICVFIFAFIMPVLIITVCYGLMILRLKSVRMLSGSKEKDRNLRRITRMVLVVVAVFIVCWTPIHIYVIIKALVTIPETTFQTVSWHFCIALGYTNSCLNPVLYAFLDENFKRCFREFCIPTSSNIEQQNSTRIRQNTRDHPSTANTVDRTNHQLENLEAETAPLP", "assay": "Binding affinity to MOR (unknown origin) assessed as inhibition of radioligand binding by radioligand competition binding assay", "conditions": "concentration not given here"}, "[29]": {"molecular_target": "5-hydroxytryptamine receptor 2C (Homo sapiens) (UniProt P28335)", "assay": "Binding affinity to 5-HT2C receptor (unknown origin) assessed as inhibition of radioligand binding by radioligand competition binding assay", "conditions": "concentration not given here"}, "[30]": {"molecular_target": "Alpha-2A adrenergic receptor (Homo sapiens) (UniProt P08913)", "assay": "Binding affinity to andrenergic alpha2A receptor (unknown origin) assessed as inhibition of radioligand binding at 10 uM by radioligand competition binding assay"}, "Rattus norvegicus": {"organism": "Rattus norvegicus", "assay": "Binding affinity to rat GABAA BZP receptor assessed as inhibition of radioligand binding by radioligand competition binding assay", "conditions": "concentration not given here"}, "[31]": {"molecular_target": "D(1B) dopamine receptor (Homo sapiens) (UniProt P21918)", "sequence (P21918 whole entry)": "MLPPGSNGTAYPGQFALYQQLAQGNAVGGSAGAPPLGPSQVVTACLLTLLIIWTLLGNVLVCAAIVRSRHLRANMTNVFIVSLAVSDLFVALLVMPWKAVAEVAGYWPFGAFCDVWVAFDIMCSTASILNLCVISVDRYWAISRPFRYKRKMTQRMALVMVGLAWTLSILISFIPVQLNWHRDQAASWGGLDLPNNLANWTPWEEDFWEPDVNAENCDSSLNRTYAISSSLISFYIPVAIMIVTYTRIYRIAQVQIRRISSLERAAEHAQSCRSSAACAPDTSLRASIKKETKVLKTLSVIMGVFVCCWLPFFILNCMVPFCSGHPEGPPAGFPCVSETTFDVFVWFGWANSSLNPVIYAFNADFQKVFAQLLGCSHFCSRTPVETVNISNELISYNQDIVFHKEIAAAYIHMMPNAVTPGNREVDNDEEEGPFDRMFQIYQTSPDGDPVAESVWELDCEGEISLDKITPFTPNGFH", "assay": "Binding affinity to dopamine D5 receptor (unknown origin) assessed as inhibition of radioligand binding by radioligand competition binding assay", "conditions": "concentration not given here"}},
  "note": "pIC50, pKi: −log10 of the molar value. Activity calls are given as the source filed them. No cut-off for these calls is given here.",
  "data": [
    {"smiles": "COc1cc2c3c(c1OC)-c1ccccc1[C@@H](O)[C@@H]3NCC2", "values": [
      {"measurement": "inhibition", "setting": "[1]", "result": "< 50", "unit": "%"},
      {"measurement": "inhibition", "setting": "Homo sapiens [2]", "result": "< 50", "unit": "%"},
      {"measurement": "pKi", "setting": "[3]", "result": 7.72},
      {"measurement": "inhibition", "setting": "[4]", "result": "< 50", "unit": "%"},
      {"measurement": "inhibition", "setting": "[5]", "result": "< 50", "unit": "%"},
      {"measurement": "inhibition", "setting": "[6]", "result": "< 50", "unit": "%"},
      {"measurement": "inhibition", "setting": "[7]", "result": "< 50", "unit": "%"},
      {"measurement": "inhibition", "setting": "[8]", "result": "< 50", "unit": "%"},
      {"measurement": "inhibition", "setting": "[9]", "result": "< 50", "unit": "%"},
      {"measurement": "pKi", "setting": "[10]", "result": 7.89},
      {"measurement": "inhibition", "setting": "[11]", "result": "< 50", "unit": "%"},
      {"measurement": "Activity", "setting": "[12]", "result": "inactive"},
      {"measurement": "inhibition", "setting": "[13]", "result": "< 50", "unit": "%"},
      {"measurement": "pIC50", "setting": "[14]", "result": 8.85},
      {"measurement": "inhibition", "setting": "[15]", "result": "> 50", "unit": "%"},
      {"measurement": "Ratio IC50", "setting": "Homo sapiens [16]", "result": 150},
      {"measurement": "inhibition", "setting": "[17]", "result": "> 50", "unit": "%"},
      {"measurement": "inhibition", "setting": "[18]", "result": "> 50", "unit": "%"},
      {"measurement": "pKi", "setting": "[19]", "result": 6.61},
      {"measurement": "pKi", "setting": "[20]", "result": 6.07},
      {"measurement": "inhibition", "setting": "[21]", "result": "< 50", "unit": "%"},
      {"measurement": "inhibition", "setting": "[22]", "result": "< 50", "unit": "%"},
      {"measurement": "inhibition", "setting": "[23]", "result": "< 50", "unit": "%"},
      {"measurement": "inhibition", "setting": "[24]", "result": "> 50", "unit": "%"},
      {"measurement": "inhibition", "setting": "[25]", "result": "< 50", "unit": "%"},
      {"measurement": "inhibition", "setting": "[26]", "result": "> 50", "unit": "%"},
      {"measurement": "inhibition", "setting": "[27]", "result": "> 50", "unit": "%"},
      {"measurement": "inhibition", "setting": "[28]", "result": "< 50", "unit": "%"},
      {"measurement": "inhibition", "setting": "[29]", "result": "< 50", "unit": "%"},
      {"measurement": "inhibition", "setting": "[30]", "result": "> 50", "unit": "%"},
      {"measurement": "inhibition", "setting": "Rattus norvegicus", "result": "< 50", "unit": "%"},
      {"measurement": "inhibition", "setting": "[31]", "result": "< 50", "unit": "%"}
    ]}
  ]
}
